Assay outcomes as filed in PubChem.
Fibroblast inh: antiproliferative effect on LL 47 fibroblasts – human, LL 47 cells, CellTiter-Glo luminescence, primary screen; AID 719, 2007; LL 47 human lung fibroblast viability, ATP luminescence; hits give low values; viability, % at 10 µM; 85,000 compounds, 1.1% hits;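 active = viability at or below 50% in the single dose screen; inactive = viability above 50%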;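 note: compound exposure lasted 72 h before the ATP readout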
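Material: Human LL 47 lung fibroblast cells | Input: 1,150 cells/well | Buffer or medium: IMEM plus 15% FBS | Compound dosing: 0.1% DMSO in all compound wells | Times: Overnight cell rest, 72 h compound treatment at 37 °C | Signal: CellTiter-Glo luminescence measuring cellular ATP | Measure: % viability versus median cells-only luminescence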
Candida biofilm: clotrimazole potentiators killing Candida biofilms, primary screen, with clotrimazole, Alamar Blue; C. albicans biofilm + clotrimazole; inhibition, % at 6 µM; 85,000 compounds, 0.14% hits;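 active = inhibition above 20%; inactive = inhibition below 20%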;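 note: preformed 24 hr biofilms exposed to compound for 48 hr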
HCT116 bCat-KO: primary screen for growth suppressors in beta-catenin knockout HCT116 cells (colon tumor, human); HCT116 beta-catenin knockout viability, CellTiter-Glo, 60 h; hits give low values; viability, % at 10 µM; 140,000 compounds, 1.5% hits; AID 818, 2007;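 active = viability at or under a set limit, the compound median less 4 SD, cut at about 6% in these data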
HUVEC prolif 384: inhibitors of HUVEC proliferation, primary screen, cell-based, 384-well | CellTiter-Glo luminescence, 72 h; hits give low values | viability, % at 10 µM (by protocol) | 86,000 compounds, 1.1% hits | AID 648, 2007;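 active = viability at or below 30%; inactive = viability above 30%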
PTEN del growth: growth suppression of PTEN-null HCT116, primary screen, cell-based, CellTiter-Glo. HCT116 PTEN-null viability, 60 h; hits give low values. viability, % at 10 µM. 140,000 compounds, 1.2% hits;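 active = viability at or below a set limit, 4 SD under the median of all tested compounds, cut at about 3.7% in these data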;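 note: PTEN knockout HCT116 line with beta catenin targeted HCT116 as companion control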
H69AR inhibit: proliferation blockers of H69AR lung cancer cells, primary screen, cell-based, human, 86K library. H69AR lung tumor viability, ATP luminescence, 72 h; hits give low values. viability, % at 10 µM. 85,000 compounds, 6% hits. AID 598, 2007;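 active = viability at or below 40%; inactive = viability above 40%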;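 note: multidrug resistant small cell line overexpressing MRP-1 efflux transporter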
Numbers stand for hits; n = inactive; x = no result shown. This is one part of a sample in which hits are shown more often than they occur.

SMILES	Fibroblast inh	Candida biofilm	HCT116 bCat-KO	HUVEC prolif 384	PTEN del growth	H69AR inhibit
Cc1ccc(-c2nnn(CC(=O)N(Cc3cccs3)C(C(=O)NC3CCCC3)c3ccncc3)n2)cc1 (stereo not given)	n	n	n	n	n	29
CCOc1ccc(/C=C/[N+](=O)[O-])c2ccccc12	x	x	2.0	x	1.8	x
O=C(Cn1cnc2ccc(Br)cc2c1=O)c1cccs1	x	x	n	x	n	x
CCOc1cc(NC(=S)Nc2ccccc2OC)c(OCC)cc1NC(=O)c1ccccc1C	x	x	n	x	n	x
COc1ccc(-c2cc(C(F)(F)F)nc(N3CCN(Cc4ccccc4)CC3)n2)cc1OC	n	n	n	n	n	n
COc1cc(CNCCc2c[nH]c3ccccc23)ccc1OCc1ccc(F)cc1	x	x	1.5	x	2.0	x
COc1ccc(NC(=O)C(C/C=C(/C)Cl)C(C)=O)cc1 (stereo not given)	n	21	n	n	n	n
COc1ccc(/C=N/NC(=O)CN2CCSCC2)cc1C	x	x	n	x	n	x
O=C(Nc1nc2ccccc2s1)c1ccc(N2CCCCC2)c([N+](=O)[O-])c1	x	x	n	x	n	x
COC(=O)c1ccccc1NS(=O)(=O)c1ccc2c3c(cccc13)C(=O)N2	n	n	x	n	x	n
C/C(=N\NC(=O)c1cccs1)C(C)(C)C	x	x	n	x	n	x
c1ccc2c(c1)CCN(c1ncnc3c1[nH]c1ccccc13)C2	x	x	n	x	n	x
C/C(CC(=O)Nc1cccnc1)=N\NC(=O)C(=O)Nc1cccc(C)c1	x	x	n	x	n	x
COc1ccc(C2CC(c3c(-c4ccccc4)c4cc(Cl)ccc4[nH]c3=O)=NN2S(C)(=O)=O)cc1 (stereo not given)	n	n	n	n	n	14
COc1ccc2oc3cc(C)[n+]([O-])c(-c4ccc(C)cc4)c3c2c1	x	x	n	x	n	x
CCOc1cc2[nH]c(=S)n(CCCN3CCN(C)CC3)c(=O)c2cc1OCC	n	n	x	n	x	n
Cc1cc(=O)[nH]c(SCC(=O)C23CC4CC(CC(C4)C2)C3)c1C#N	n	x	n	n	n	17.5
CCCCNC(=O)NC1CCCC1	x	x	n	x	n	x
COc1ccc(-n2nnnc2S(=O)(=O)CC(=O)N2CCCCC2)cc1	33	n	1.7	n	1.3	2.0
C(=C\c1ccccc1)/CSc1nnc(-c2ccccn2)n1Cc1ccco1	42.6	n	n	n	n	18.9
COC(=O)c1c(C)oc2c1cc(NS(=O)(=O)c1cccs1)c1ccccc12	n	n	n	n	n	20
COc1cc(/C=N/NC(=O)CSc2nc3ccccc3n2C)cc(OC)c1OC	x	x	n	x	n	x
c1nc(N2CCNCC2)c2sc3nc(N4CCOCC4)c4c(c3c2n1)CCC4	4.0	n	x	n	x	7.9
CCCCN(C)S(=O)(=O)c1cc(Br)cc2c1N(C(=O)C1CC1)CC2	n	n	n	n	n	31
O=C(NCc1ccccc1)Nc1cccn(Cc2cccc(F)c2)c1=O	x	x	n	x	n	x
SMILES	Fibroblast inh	Candida biofilm	HCT116 bCat-KO	HUVEC prolif 384	PTEN del growth	H69AR inhibit
CCOC(=O)C1CCCN(C(=O)/C=C/c2ccccc2[N+](=O)[O-])C1 (stereo not given)	x	x	n	x	n	x
O=C(/C=C/Nc1ccc(Cc2ccc(N/C=C/C(=O)C(F)(F)F)cc2)cc1)C(F)(F)F	x	x	n	x	n	x
[O-][n+]1cccc2ncc3cscc3c21	x	x	n	x	n	x
O=C(Cn1nc(-c2ccccc2)c2ccccc2c1=O)Nc1ccc2c(c1)nc1n2CCOC1	n	n	n	n	n	29
Cc1[nH]n(-c2ccc([N+](=O)[O-])cc2)c(=O)c1C=NCCN1CCN(C(=O)c2ccc(F)cc2)CC1	n	n	n	n	n	n
C/C(=N\NC(=O)C(C)n1nc(C)c([N+](=O)[O-])c1C)c1ccccc1O (stereo not given)	x	x	6.1	x	n	x
CCc1nnc(NC(=O)CSc2nnc(-c3ccccc3NC(=O)c3ccccc3)o2)s1	n	n	n	n	n	30
COc1cc(-c2nnc(Sc3ccc(C(F)(F)F)cc3[N+](=O)[O-])o2)cc(OC)c1OC	n	n	n	n	n	1.0
N#CC1=C(N)SC2(CCCCC2)SC1c1ccccc1 (stereo not given)	n	n	n	n	n	n
O=C(NCc1cccc(F)c1)c1noc2c1CCCC2	n	n	n	n	n	40
Cc1cccc(Nc2nnc(SCC(=O)NC(=O)Nc3ccc4c(c3)OCCO4)s2)c1	x	x	0.6	x	0.8	x
CS(=O)(=O)c1ncc(Cl)c(C(=O)Nc2ccc(N3CCOCC3)cc2)n1	x	n	n	n	n	0.2
Cc1ccccc1C(=O)NC(=S)Nc1sc2c(c1C#N)CCC(C)C2 (stereo not given)	x	x	n	x	n	x
COc1ccc(Oc2ccc3c(C(F)(F)F)cc(C(F)(F)F)nc3n2)cc1	x	x	n	x	n	x
CCN(CC)S(=O)(=O)c1cc(C(=O)Nc2ccccc2[N+](=O)[O-])ccc1Cl	x	x	n	x	2.5	x
CC(=O)N(Cc1c(C)nn(-c2ccccc2)c1Cl)c1ccc(Cl)cc1	x	x	n	x	n	x
CCOc1cc2[nH]c(=S)n(CCC(=O)N3CCc4ccccc4C3)c(=O)c2cc1OCC	n	n	n	n	n	28
CN=C1c2cc3cc(OC)ccc3n2CCN1Cc1ccccc1	46	n	n	n	n	19
COc1ccc(-n2c(COc3ccc(C)cc3)nnc2SCc2ccc(C#N)cc2)cc1	n	n	n	n	n	n
O=C(NCC1CCCO1)/C(=C\c1ccc(Cl)cc1)NC(=O)c1ccccc1 (stereo not given)	x	x	n	x	n	x
Cc1c(-c2nc(N)nc(Nc3ccccc3F)n2)oc2ccccc12	n	n	n	n	n	20
COc1ccc(NC(=O)NC23CC4(C)CC(C)(CC(C)(C4)C2)C3)cc1OC	x	x	n	x	n	x
O=C(Nc1ccc(Cl)cc1)/C(=C/c1cccc(O)c1)c1nc2ccccc2s1	x	x	2.2	x	1.9	x
O=C(O)CCC(=O)c1ccc2c(c1)OCCO2	n	n	n	n	n	n
COc1ccc(/C=C/C(=O)c2ccc3c4c(cccc24)CC3)cc1OC	x	x	n	x	n	x
CN1C=CC2=C(C#N)C(N)C(C#N)(C#N)[C@H](c3ccccc3)[C@H]2C1 (stereo not given in full)	n	n	n	n	n	n
Cc1nc(C)c(-c2csc(Nc3cccnc3)n2)s1	31	n	n	n	n	n
Cc1ccc2nc(-c3ccncc3)cc(-c3ccccc3)c2c1	x	x	n	x	n	x
Cn1c(=O)[nH]c(=O)c2c1nc(CN1CCN(c3cccc(Cl)c3)CC1)n2Cc1ccccc1Cl	n	n	n	n	n	12
N#CC1=C(N)C(C#N)(C#N)[C@H](c2cccnc2)[C@H]2CN(C(=O)OCc3ccccc3)CC=C12	x	x	n	x	n	x
